Usually Ki stands for a measure of affinity in units of concentration, obtained from inhibition or displacement. By Cmax is commonly meant the maximum level reached in the sampled fluid or tissue. Broadly, the half-life is the time in which the quantity being followed falls by half. One may read the bioavailability as the share of a dose that reaches the circulation, judged against a reference dose that is usually intravenous. The term logD denotes lipophilicity at a set pH, counting ionised and neutral species. A word on the IC50: it is the concentration that inhibits the measured activity by half.

Each structure is given as a SMILES string. Bounds are passed on as bounds.

Data on 22 compounds can be found in ChEMBL document CHEMBL1921745, “CCR2 receptor antagonists: optimization of biaryl sulfonamides to increase activity in whole blood” (Bioorg Med Chem Lett, 2011).

Series [1] concerns the target T1, C-C chemokine receptor type 2 (Homo sapiens, UniProt P41597). The series can be described thus: Antagonist activity at human CCR2 receptor expressed in CHO cells assessed as inhibition of MCP1-induced [35S]-GTPgammaS binding after 3 hrs. The class given is functional, cell-based.
Target sequence in this assay (P41597 whole entry): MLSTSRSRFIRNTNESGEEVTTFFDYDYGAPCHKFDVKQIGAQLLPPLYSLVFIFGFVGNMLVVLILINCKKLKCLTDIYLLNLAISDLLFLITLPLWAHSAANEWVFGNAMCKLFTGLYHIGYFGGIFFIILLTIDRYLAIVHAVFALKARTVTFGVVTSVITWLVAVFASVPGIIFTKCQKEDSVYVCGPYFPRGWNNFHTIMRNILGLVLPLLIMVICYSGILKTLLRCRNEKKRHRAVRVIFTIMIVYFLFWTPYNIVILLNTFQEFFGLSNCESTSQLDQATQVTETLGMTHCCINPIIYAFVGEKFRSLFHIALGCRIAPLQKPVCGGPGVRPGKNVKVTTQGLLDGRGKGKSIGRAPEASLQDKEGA
The target in series [2] is T1, C-C chemokine receptor type 2. Put plainly: Antagonist activity at human CCR2 receptor expressed in CHO cells assessed as inhibition of MCP1-induced [35S]-GTPgammaS binding after 3 hrs in presence of 5% human serum albumin. The class given is functional, cell-based. The essentials:
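GTPγS functional assay at CCR2 run side by side with the HSA-free primary assay. HSA present at 0.2% w/v, described as 5% of physiological concentration.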
Target sequence in this assay (P41597 whole entry): as above
(Binding of GTPγS marks nucleotide exchange on a G protein.)

The target is the same in series [3]. Put plainly: Ratio of IC50 for human CCR2 receptor in presence of 5% human serum to IC50 for human CCR2 receptor.
Target sequence in this assay (P41597 whole entry, looked up): as the sequence (P41597 whole entry) above
For series [4] the target is unchanged. The series can be described thus: Antagonist activity at CCR2 receptor in human whole blood assessed as inhibition of MCP-1 induced monocyte shape change pretreated for 15 mins before MCP-1 challenge measured after 5 mins by flow cytometry. As to conditions: read-out: pA2 (converted). Type of series: functional, tissue-based. The essentials:
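Fresh blood from healthy human donors, preincubated 15 minutes with antagonist, then stimulated 5 minutes with a range of MCP-1 concentrations. Samples fixed rapidly and analysed by flow cytometry for increase in monocyte side scatter, plotted against MCP-1 concentration. pA2 derived by comparison with the MCP-1 dose response in vehicle-treated blood.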
Target sequence in this assay (P41597 whole entry): as above

A short description of series [5]: Cmax in satellite C57BL/6 mouse at 40 mg/kg, po. The class given is ADME, organism-based. On the set-up: dose 40 mg/kg, route oral. As to conditions: in vivo. The procedure, abridged:
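Female C57Bl/6 satellite mice from the peritonitis study were given 40 mg/kg orally, with blood levels followed over about 7 hours.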

The nature of series [6]: Cmax in rat at 1 mg/kg, iv and 1.5 mg/kg, po. Type of series: ADME, organism-based. The settings on record: in vivo.
Series [7] is described as follows: Half life in rat at 1 mg/kg, iv and 1.5 mg/kg, po. Type of series: ADME, organism-based. As to conditions: in vivo.
The nature of series [8]: Clearance in rat at 1 mg/kg, iv and 1.5 mg/kg, po. Type of series: ADME, organism-based. As to conditions: in vivo.
The nature of series [9]: Volume of distribution at steady state in rat at 1 mg/kg, iv and 1.5 mg/kg, po. Type of series: ADME, organism-based. As to conditions: in vivo, read-out: Vdss.
Series [10] in a line: Oral bioavailability in rat at 1.5 mg/kg. The settings on record: in vivo. The class given is ADME, organism-based.
The nature of series [11]: Lipophilicity, log D of the compound. As to conditions: octanol/water. The class given is physicochemical.
The next series concerns Mus musculus. Put plainly: Reduction of monocyte recruitment in CCR2 deficient C57BL/6 mouse thioglycolate-induced peritonitis model at 40 mg/kg, po administered 3 hrs before thioglycolate challenge relative to control. The settings on record: in the assay text read “humanized CCR2 knock-in” for “CCR2 deficient”. On the set-up: scale not given: the % may be the effect or the level left. Type of series: functional. The essentials:
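Thioglycolate-induced peritonitis model in humanized CCR2 knock-in mice. Antagonist given orally at 40 mg/kg and monocyte recruitment compared with a vehicle group.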

Series [12] deals with Voltage-gated inwardly rectifying potassium channel KCNH2 (Homo sapiens, UniProt Q12809). The series can be described thus: Inhibition of human ERG.
Series [13] addresses T2, C-C chemokine receptor type 1 (Homo sapiens, UniProt P32246).
T2 sequence (P32246 whole entry): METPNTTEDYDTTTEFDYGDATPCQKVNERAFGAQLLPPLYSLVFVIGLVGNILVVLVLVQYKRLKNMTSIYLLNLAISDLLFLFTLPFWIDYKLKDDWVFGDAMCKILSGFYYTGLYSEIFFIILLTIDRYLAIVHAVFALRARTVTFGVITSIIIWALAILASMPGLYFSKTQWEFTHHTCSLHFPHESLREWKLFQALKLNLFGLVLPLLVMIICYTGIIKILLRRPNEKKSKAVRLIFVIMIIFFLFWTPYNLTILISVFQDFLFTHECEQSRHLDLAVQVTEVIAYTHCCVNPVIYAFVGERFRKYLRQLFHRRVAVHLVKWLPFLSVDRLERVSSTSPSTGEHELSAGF
Put plainly: Antagonist activity at CCR1. The class given is functional.

The target in series [14] is T3, C-C chemokine receptor type 4 (Homo sapiens, UniProt P51679).
T3 sequence (P51679 whole entry): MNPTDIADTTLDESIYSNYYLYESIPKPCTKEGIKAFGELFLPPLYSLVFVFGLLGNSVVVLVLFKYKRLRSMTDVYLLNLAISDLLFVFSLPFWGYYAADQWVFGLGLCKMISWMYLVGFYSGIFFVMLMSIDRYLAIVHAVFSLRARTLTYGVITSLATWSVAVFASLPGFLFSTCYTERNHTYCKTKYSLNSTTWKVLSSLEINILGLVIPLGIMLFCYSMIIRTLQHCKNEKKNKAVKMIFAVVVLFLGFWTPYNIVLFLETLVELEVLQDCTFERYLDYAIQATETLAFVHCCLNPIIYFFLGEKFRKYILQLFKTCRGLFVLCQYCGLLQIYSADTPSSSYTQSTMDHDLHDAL
Put plainly: Antagonist activity at CCR4. The class given is functional.

Series [15] in a line: Cmax in rat at 1 mg/kg, iv and 2 mg/kg, po. The class given is ADME, organism-based. The settings on record: in vivo.
A short description of series [16]: Half life in rat at 1 mg/kg, iv and 2 mg/kg, po. The class given is ADME, organism-based. As to conditions: in vivo.
Series [17] is described as follows: Clearance in rat at 1 mg/kg, iv and 2 mg/kg, po. The class given is ADME, organism-based. The settings on record: in vivo.
A short description of series [18]: Volume of distribution at steady state in rat at 1 mg/kg, iv and 2 mg/kg, po. Type of series: ADME, organism-based. As to conditions: in vivo, read-out: Vdss.
Series [19] in a line: Oral bioavailability in rat at 2 mg/kg. The class given is ADME, organism-based. As to conditions: in vivo.

Chain of Voltage-gated inwardly rectifying potassium channel KCNH2 (Q12809 whole entry): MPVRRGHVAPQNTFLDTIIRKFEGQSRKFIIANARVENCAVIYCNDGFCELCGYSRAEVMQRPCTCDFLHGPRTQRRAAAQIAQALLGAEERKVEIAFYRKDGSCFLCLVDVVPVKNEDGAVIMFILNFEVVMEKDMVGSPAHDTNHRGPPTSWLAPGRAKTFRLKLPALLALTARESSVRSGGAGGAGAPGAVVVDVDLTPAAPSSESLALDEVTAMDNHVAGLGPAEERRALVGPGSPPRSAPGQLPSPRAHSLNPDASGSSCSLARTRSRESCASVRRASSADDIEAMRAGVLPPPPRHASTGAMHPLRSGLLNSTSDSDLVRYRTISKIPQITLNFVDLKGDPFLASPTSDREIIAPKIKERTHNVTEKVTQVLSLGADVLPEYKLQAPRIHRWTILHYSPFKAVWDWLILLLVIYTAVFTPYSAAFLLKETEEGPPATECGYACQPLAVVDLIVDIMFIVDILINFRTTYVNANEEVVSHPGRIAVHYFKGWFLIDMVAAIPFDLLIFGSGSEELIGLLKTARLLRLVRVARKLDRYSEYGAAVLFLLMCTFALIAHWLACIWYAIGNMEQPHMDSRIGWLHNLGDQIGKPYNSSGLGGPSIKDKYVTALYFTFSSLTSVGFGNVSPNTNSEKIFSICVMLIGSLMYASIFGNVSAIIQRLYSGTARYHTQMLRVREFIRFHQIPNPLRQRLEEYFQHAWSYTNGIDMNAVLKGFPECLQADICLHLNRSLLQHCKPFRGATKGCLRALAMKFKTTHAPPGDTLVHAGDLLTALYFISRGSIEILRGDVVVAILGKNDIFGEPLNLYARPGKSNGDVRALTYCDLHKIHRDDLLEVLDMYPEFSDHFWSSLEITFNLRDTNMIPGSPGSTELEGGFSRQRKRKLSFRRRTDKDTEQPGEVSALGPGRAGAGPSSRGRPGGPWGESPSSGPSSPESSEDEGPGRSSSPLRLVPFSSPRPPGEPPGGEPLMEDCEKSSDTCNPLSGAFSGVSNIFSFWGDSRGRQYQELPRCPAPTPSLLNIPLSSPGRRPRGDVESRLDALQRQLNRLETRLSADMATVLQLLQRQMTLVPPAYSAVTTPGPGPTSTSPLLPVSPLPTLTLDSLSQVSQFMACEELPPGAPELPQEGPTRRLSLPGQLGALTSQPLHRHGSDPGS

Consider `O=C(NCCN1CCCC1)c1ccccc1Oc1ncc(Cl)cc1NS(=O)(=O)c1ccc(Cl)c(Cl)c1`, for which the Ki stood at 631 nM in series [1] and 2510 nM in series [2]. Besides, the fold change (FC) in [3] came out at 4.
In the case of `Cc1cc(C(=O)NCCN2CCCCC2)ccc1Oc1ccc(Cl)cc1NS(=O)(=O)c1ccc(Cl)c(C(F)(F)F)c1`, the Ki in series [1] came out at 25 nM. The Kb in series [4] was 2510 nM.
Taken in the same sequence, the figures for `O=C(NCCN1CCCC1)c1ccc(Oc2ccc(Cl)cc2NS(=O)(=O)c2ccc(Cl)c(C(F)(F)F)c2)cc1` were 2 nM and 501 nM.
Taken in the same sequence, the figures for `O=C(NCCN1CCCCC1)c1ccc(Oc2ccc(Cl)cc2NS(=O)(=O)c2ccc(Cl)c(Cl)c2)cc1` were 63 nM and 3160 nM.
The corresponding values for `Cc1cc(C(=O)NCCN2CCCC2)ccc1Oc1ccc(Cl)cc1NS(=O)(=O)c1ccc(Cl)c(C(F)(F)F)c1` are 8 nM and 501 nM.
On to `Cc1cc(Oc2ccc(C(=O)NCCN3CCCC3)cc2)c(NS(=O)(=O)c2ccc(Cl)c(C(F)(F)F)c2)cc1Cl`, for which the Ki in series [1] is 8 nM. In addition, the Kb in [4] is 398 nM.
Turning to `O=C(NCCN1CCCCC1)c1ccccc1Oc1ncc(Cl)cc1NS(=O)(=O)c1ccc(Cl)c(Cl)c1`, the Ki was 794 nM in series [1] and 1590 nM in [2]. For the same compound, in series [3], the fold change (FC) is 2.
The corresponding values for `O=C(NCCN1CCNCC1)c1cccc(Oc2ncc(Cl)cc2NS(=O)(=O)c2ccc(Cl)c(Cl)c2)c1` are 200 nM, 2510 nM and 13.
Consider `COc1cc(Oc2ccc(C(=O)NCCN3CCCCC3)cc2)c(NS(=O)(=O)c2ccc(Cl)c(C(F)(F)F)c2)cc1Cl`, for which, in series [1], the inhibitory constant (Ki) amounted to 10 nM. Also, the Kb in series [4] is 398 nM.
For `COc1cc(C(=O)NCCN2CCCC2)ccc1Oc1ccc(Cl)cc1NS(=O)(=O)c1ccc(Cl)c(C(F)(F)F)c1`, the highest concentration (Cmax) in series [5] was 1970 ng/mL; in series [6], 652 ng/mL. Besides, the Ki in series [1] was 6 nM. In series [4], the Kb was 251 nM. In addition, in [7], the half-life is 3.9 h. In series [8], this compound came in with a clearance of 17 mL/min/kg. The Vd in series [9] stood at 2.7 L/kg. The bioavailability in series [10] is 37%. This compound registered a log distribution coefficient (logD) in series [11] of 2.3. Moreover, the Activity in the series on Mus musculus came out at 56%. Also, the IC50 is 25100 nM in [12], more than 25100 nM in series [13] and more than 10000 nM in [14].
`O=C(NCCN1CCCCC1)c1ccc(Oc2ccc(Cl)cc2NS(=O)(=O)c2ccc(Cl)c(C(F)(F)F)c2)cc1`: the Ki in series [1] came to 10 nM. The Kb in series [4] was 631 nM.
For `Cc1ncccc1Oc1ncc(Cl)cc1NS(=O)(=O)c1ccc(Cl)c(Cl)c1`, the Ki in [2] turned out to be 1260 nM. Besides, in series [3], the fold change (FC) worked out at 126.
Regarding `Cc1cc(Oc2ccc(C(=O)NCCN3CCCCC3)cc2)c(NS(=O)(=O)c2ccc(Cl)c(C(F)(F)F)c2)cc1Cl`, the inhibitory constant (Ki) in series [1] worked out at 16 nM. In addition, in series [4], the Kb is 1260 nM.
With `COc1cc(Oc2ccc(C(=O)NCCN3CCCC3)cc2)c(NS(=O)(=O)c2ccc(Cl)c(C(F)(F)F)c2)cc1Cl`, the Ki in series [1] came to 4 nM. The Kb in series [4] is 398 nM.
Turning to `O=C(NCCN1CCCCC1)c1ccc(Oc2ncc(Cl)cc2NS(=O)(=O)c2ccc(Cl)c(C(F)(F)F)c2)cc1`, the Cmax is 1520 ng/mL in series [5] and 624 ng/mL in [15]. Moreover, the inhibitory constant (Ki) in series [1] was 3 nM. Besides, the Kb in series [4] is 398 nM. In addition, in series [16], the half-life was 0.9 h. The same compound showed a clearance in series [17] of 39 mL/min/kg. Also, in [18], the Vd was found to be 1.9 L/kg. For the same compound, the bioavailability in series [19] came to 10%. This compound also yielded a logD in series [11] of 3.2. Further, the Activity in the series with Mus musculus was 54%. The concentration for half-maximal inhibition (IC50) in series [13] was more than 25100 nM; in [14], more than 10000 nM.
With `O=C(NCCN1CCNCC1)c1ccc(Oc2ncc(Cl)cc2NS(=O)(=O)c2ccc(Cl)c(Cl)c2)cc1`, the inhibition constant Ki is 40 nM in series [1] and 251 nM in series [2]. The fold change (FC) in series [3] was 6.
Taken in the same sequence, the figures for `O=C(NCCN1CCCC1)c1ccc(Oc2ncc(Cl)cc2NS(=O)(=O)c2ccc(Cl)c(Cl)c2)cc1` were 13 nM, 63 nM and 5.
Taken in the same sequence, the figures for `O=C(NCCN1CCCCC1)c1cccc(Oc2ncc(Cl)cc2NS(=O)(=O)c2ccc(Cl)c(Cl)c2)c1` were 79 nM, 1260 nM and 16.
Turning to `O=C(NCCN1CCCCC1)c1ccc(Oc2ncc(Cl)cc2NS(=O)(=O)c2ccc(Cl)c(Cl)c2)cc1`, the Ki is 13 nM in [1] and 20 nM in series [2]. Besides, in series [3], the fold change (FC) was determined as 1.5. The Kb in series [4] was 1580 nM.
Take `O=C(NCCN1CCCC1)c1cccc(Oc2ncc(Cl)cc2NS(=O)(=O)c2ccc(Cl)c(Cl)c2)c1`: the inhibitory constant (Ki) in [1] turned out to be 100 nM; in [2], 1000 nM. Also, in series [3], the fold change (FC) amounted to 10.
With `O=C(NCCN1CCC(F)(F)C1)c1ccc(Oc2ccc(Cl)cc2NS(=O)(=O)c2ccc(Cl)c(C(F)(F)F)c2)cc1`, in [1], the inhibition constant (Ki) stood at 63 nM. Besides, in series [4], the Kb was 3980 nM.
Regarding `COc1cc(C(=O)NCCN2CCCCC2)ccc1Oc1ccc(Cl)cc1NS(=O)(=O)c1ccc(Cl)c(C(F)(F)F)c1`, the inhibition constant Ki in series [1] is 25 nM. Further, the Kb in series [4] is 1000 nM.
